Key:
[1] = Inhibition of bacteria ADC-7 assessed as apparent inhibition constant using nitrocefin as substrate
Escherichia coli [2] = assay: Synergistic antibacterial activity against Escherichia coli DH10B transfected with pBC SK (-) OXA-48 assessed as cefepime MIC at 4 ug/ml by broth microdilution method; type: functional; settings: dose 4 µg/ml
How it was run: (§1)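 Broth microdilution per CLSI guidelines, using custom frozen panels. […] Each partner drug was also tested alone. MICs were run in triplicate and the modal value is reported.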

Klebsiella pneumoniae [3] = assay: Synergistic antibacterial activity against Klebsiella pneumoniae 660/1568 producing KPC-3 assessed as cefepime MIC at 4 ug/ml by broth microdilution method; type: functional; settings: dose 4 µg/ml; how it was run: as §1
Klebsiella pneumoniae [4] = assay: Synergistic antibacterial activity against Klebsiella pneumoniae 1108/1989 producing KPC-3 assessed as cefepime MIC at 4 ug/ml by broth microdilution method; type: functional; settings: dose 4 µg/ml; how it was run: as §1
Acinetobacter baumannii [5] = assay: Synergistic antibacterial activity against Acinetobacter baumannii PR323 producing OXA-24/40 assessed as cefepime MIC at 4 ug/ml by broth microdilution method; type: functional; settings: dose 4 µg/ml
Acinetobacter baumannii [6] = assay: Synergistic antibacterial activity against Acinetobacter baumannii PR420 producing OXA-23/24/40 assessed as cefepime MIC at 4 ug/ml by broth microdilution method; type: functional; settings: dose 4 µg/ml
Acinetobacter baumannii [7] = assay: Synergistic antibacterial activity against Acinetobacter baumannii PR440 producing OXA-23/24/40 assessed as cefepime MIC at 4 ug/ml by broth microdilution method; type: functional; settings: dose 4 µg/ml
Acinetobacter baumannii [8] = assay: Synergistic antibacterial activity against Acinetobacter baumannii PR474 producing OXA-23/24/40 assessed as cefepime MIC at 4 ug/ml by broth microdilution method; type: functional; settings: dose 4 µg/ml
Acinetobacter baumannii [9] = assay: Synergistic antibacterial activity against ADC deleted Acinetobacter baumannii transfected with pWH1266 producing OXA-24/40 assessed as cefepime MIC at 4 ug/ml by broth microdilution method; type: functional; settings: dose 4 µg/ml
Escherichia coli [10] = assay: Synergistic antibacterial activity against Escherichia coli DH10B transfected with pBC SK (-) PDC-3 assessed as cefepime MIC at 8 ug/ml by broth microdilution method; type: functional; settings: dose 8 µg/ml; how it was run: as §1
Klebsiella pneumoniae [11] = assay: Synergistic antibacterial activity against Klebsiella pneumoniae 977/1916 producing KPC-3 assessed as cefepime MIC at 8 ug/ml by broth microdilution method; type: functional; settings: dose 8 µg/ml
Klebsiella pneumoniae [12] = assay: Synergistic antibacterial activity against Klebsiella pneumoniae 1315/2198 producing KPC-3 assessed as cefepime MIC at 8 ug/ml by broth microdilution method; type: functional; settings: dose 8 µg/ml; how it was run: as §1
Klebsiella pneumoniae [13] = assay: Synergistic antibacterial activity against Klebsiella pneumoniae 440/1360 producing KPC-2 assessed as cefepime MIC at 8 ug/ml by broth microdilution method; type: functional; settings: dose 8 µg/ml; how it was run: as §1
Acinetobacter baumannii [14] = assay: Synergistic antibacterial activity against Acinetobacter baumannii PR363 producing OXA-23 assessed as cefepime MIC at 8 ug/ml by broth microdilution method; type: functional; settings: dose 8 µg/ml
Acinetobacter baumannii [15] = assay: Synergistic antibacterial activity against Acinetobacter baumannii PR381 producing OXA-24/40 assessed as cefepime MIC at 8 ug/ml by broth microdilution method; type: functional; settings: dose 8 µg/ml
Acinetobacter baumannii [16] = assay: Synergistic antibacterial activity against Acinetobacter baumannii PR420 producing OXA-23/24/40 assessed as cefepime MIC at 8 ug/ml by broth microdilution method; type: functional; settings: dose 8 µg/ml
Acinetobacter baumannii [17] = assay: Synergistic antibacterial activity against Acinetobacter baumannii PR440 producing OXA-23/24/40 assessed as cefepime MIC at 8 ug/ml by broth microdilution method; type: functional; settings: dose 8 µg/ml
Acinetobacter baumannii [18] = assay: Synergistic antibacterial activity against Acinetobacter baumannii PR448 producing OXA-23 assessed as cefepime MIC at 8 ug/ml by broth microdilution method; type: functional; settings: dose 8 µg/ml
How it was run: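 Broth microdilution per CLSI guidelines in frozen panels. Test compound held at fixed 8 mg/L while the partner β-lactam concentration was increased. Run in triplicate; modal MIC reported.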

Acinetobacter baumannii [19] = assay: Synergistic antibacterial activity against Acinetobacter baumannii PR476 producing OXA-24/40 assessed as cefepime MIC at 8 ug/ml by broth microdilution method; type: functional; settings: dose 8 µg/ml
Acinetobacter baumannii [20] = assay: Synergistic antibacterial activity against ADC deleted Acinetobacter baumannii transfected with pWH1266 producing OXA-24/40 assessed as cefepime MIC at 8 ug/ml by broth microdilution method; type: functional; settings: dose 8 µg/ml
Escherichia coli [21] = assay: Synergistic antibacterial activity against Escherichia coli DH10B transfected with pBC SK (-) KPC-2 assessed as meropenem MIC at 4 ug/ml by broth microdilution method; type: functional; settings: dose 4 µg/ml
Escherichia coli [22] = assay: Synergistic antibacterial activity against Escherichia coli DH10B transfected with pBC SK (-) PDC-3 assessed as meropenem MIC at 4 ug/ml by broth microdilution method; type: functional; settings: dose 4 µg/ml; how it was run: as §1
Acinetobacter baumannii [23] = assay: Synergistic antibacterial activity against ADC deleted Acinetobacter baumannii assessed as meropenem MIC at 4 ug/ml by broth microdilution method; type: functional; settings: dose 4 µg/ml
Klebsiella pneumoniae [24] = assay: Synergistic antibacterial activity against Klebsiella pneumoniae 729/1679 producing KPC-3 assessed as meropenem MIC at 4 ug/ml by broth microdilution method; type: functional; settings: dose 4 µg/ml; how it was run: as §1
Klebsiella pneumoniae [25] = assay: Synergistic antibacterial activity against Klebsiella pneumoniae 776/1742 producing KPC-2 assessed as meropenem MIC at 4 ug/ml by broth microdilution method; type: functional; settings: dose 4 µg/ml
Klebsiella pneumoniae [26] = assay: Synergistic antibacterial activity against Klebsiella pneumoniae 1354/2241 producing KPC-3 assessed as meropenem MIC at 4 ug/ml by broth microdilution method; type: functional; settings: dose 4 µg/ml; how it was run: as §1
Klebsiella pneumoniae [27] = assay: Synergistic antibacterial activity against Klebsiella pneumoniae 11978 producing OXA-48 assessed as meropenem MIC at 4 ug/ml by broth microdilution method; type: functional; settings: dose 4 µg/ml; how it was run: as §1
Klebsiella pneumoniae [28] = assay: Synergistic antibacterial activity against Klebsiella pneumoniae NY BS producing OXA-232 assessed as meropenem MIC at 4 ug/ml by broth microdilution method; type: functional; settings: dose 4 µg/ml
Acinetobacter baumannii [29] = assay: Synergistic antibacterial activity against Acinetobacter baumannii PR359 producing OXA-23 assessed as meropenem MIC at 4 ug/ml by broth microdilution method; type: functional; settings: dose 4 µg/ml
Acinetobacter baumannii [30] = assay: Synergistic antibacterial activity against Acinetobacter baumannii PR408 producing OXA-24/40 assessed as meropenem MIC at 4 ug/ml by broth microdilution method; type: functional; settings: dose 4 µg/ml
Acinetobacter baumannii [31] = assay: Synergistic antibacterial activity against Acinetobacter baumannii PR474 producing OXA-23/24/40 assessed as meropenem MIC at 4 ug/ml by broth microdilution method; type: functional; settings: dose 4 µg/ml
Klebsiella pneumoniae [32] = assay: Synergistic antibacterial activity against Klebsiella pneumoniae 440/1360 producing KPC-2 assessed as meropenem MIC at 8 ug/ml by broth microdilution method; type: functional; settings: dose 8 µg/ml; how it was run: as §1
Klebsiella pneumoniae [33] = assay: Synergistic antibacterial activity against Klebsiella pneumoniae 11978 producing OXA-48 assessed as meropenem MIC at 8 ug/ml by broth microdilution method; type: functional; settings: dose 8 µg/ml; how it was run: as §1
Acinetobacter baumannii [34] = assay: Synergistic antibacterial activity against Acinetobacter baumannii PR323 producing OXA-24/40 assessed as meropenem MIC at 8 ug/ml by broth microdilution method; type: functional; settings: dose 8 µg/ml
Acinetobacter baumannii [35] = assay: Synergistic antibacterial activity against Acinetobacter baumannii PR381 producing OXA-24/40 assessed as meropenem MIC at 8 ug/ml by broth microdilution method; type: functional; settings: dose 8 µg/ml
Acinetobacter baumannii [36] = assay: Synergistic antibacterial activity against Acinetobacter baumannii PR474 producing OXA-23/24/40 assessed as meropenem MIC at 8 ug/ml by broth microdilution method; type: functional; settings: dose 8 µg/ml
Escherichia coli [37] = assay: Antibacterial activity against Escherichia coli DH10B by broth microdilution method; type: functional
Klebsiella pneumoniae [38] = assay: Antibacterial activity against Klebsiella pneumoniae jefferson 1775 producing OXA-48 by broth microdilution method; type: functional

SMILES	MIC (Escherichia coli [2])	MIC (Klebsiella pneumoniae [3])	MIC (Klebsiella pneumoniae [4])	MIC (Acinetobacter baumannii [5])	MIC (Acinetobacter baumannii [6])	MIC (Acinetobacter baumannii [7])	MIC (Acinetobacter baumannii [8])	MIC (Acinetobacter baumannii [9])	MIC (Escherichia coli [10])	MIC (Escherichia coli [21])	MIC (Escherichia coli [22])	MIC (Acinetobacter baumannii [23])	MIC (Klebsiella pneumoniae [24])	MIC (Klebsiella pneumoniae [25])	MIC (Klebsiella pneumoniae [26])	MIC (Klebsiella pneumoniae [27])	MIC (Klebsiella pneumoniae [28])	MIC (Acinetobacter baumannii [29])	MIC (Acinetobacter baumannii [30])	MIC (Acinetobacter baumannii [31])	also measured
O=C(NNC(=O)[C@@H]1CC[C@@H]2CN1C(=O)N2OS(=O)(=O)O)[C@@H]1CCCNC1 [ZIDEBACTAM]	≤ 0.12 µg/mL	≤ 0.12 µg/mL	≤ 0.12 µg/mL	4 µg/mL	> 16 µg/mL	16 µg/mL	8 µg/mL	16 µg/mL	≤ 0.12 µg/mL	≤ 0.12 µg/mL	≤ 0.12 µg/mL	≤ 0.12 µg/mL	≤ 0.12 µg/mL	≤ 0.12 µg/mL	≤ 0.12 µg/mL	≤ 0.12 µg/mL	≤ 0.12 µg/mL	> 16 µg/mL	> 16 µg/mL	> 16 µg/mL	Ki [1]: 2300 nM; MIC (Klebsiella pneumoniae [11]): ≤ 0.12 µg/mL; MIC (Klebsiella pneumoniae [12]): ≤ 0.12 µg/mL; MIC (Klebsiella pneumoniae [13]): ≤ 0.12 µg/mL; MIC (Acinetobacter baumannii [14]): 8 µg/mL; MIC (Acinetobacter baumannii [15]): 16 µg/mL; MIC (Acinetobacter baumannii [16]): > 16 µg/mL; MIC (Acinetobacter baumannii [17]): > 16 µg/mL; MIC (Acinetobacter baumannii [18]): 8 µg/mL; MIC (Acinetobacter baumannii [19]): 2 µg/mL; MIC (Acinetobacter baumannii [20]): 16 µg/mL; MIC (Klebsiella pneumoniae [32]): ≤ 0.12 µg/mL; MIC (Klebsiella pneumoniae [33]): ≤ 0.12 µg/mL; MIC (Acinetobacter baumannii [34]): > 16 µg/mL; MIC (Acinetobacter baumannii [35]): > 16 µg/mL; MIC (Acinetobacter baumannii [36]): > 16 µg/mL
O.O=C(NC1CCNCC1)[C@@H]1CC[C@@H]2CN1C(=O)N2OS(=O)(=O)O [RELEBACTAM]	≤ 0.12 µg/mL	0.25 µg/mL	0.5 µg/mL	> 16 µg/mL	> 16 µg/mL	> 16 µg/mL	> 16 µg/mL	> 16 µg/mL	–	≤ 0.12 µg/mL	≤ 0.12 µg/mL	≤ 0.12 µg/mL	≤ 0.12 µg/mL	0.5 µg/mL	≤ 0.12 µg/mL	> 16 µg/mL	> 16 µg/mL	> 16 µg/mL	> 16 µg/mL	> 16 µg/mL	MIC (Escherichia coli [37]): > 16 µg/mL; MIC (Klebsiella pneumoniae [38]): > 16 µg/mL
N#C[C@@H]1CC[C@@H]2CN1C(=O)N2OS(=O)(=O)[O-].[Na+]	≤ 0.12 µg/mL	0.25 µg/mL	0.25 µg/mL	> 16 µg/mL	> 16 µg/mL	16 µg/mL	8 µg/mL	16 µg/mL	≤ 0.12 µg/mL	≤ 0.12 µg/mL	≤ 0.12 µg/mL	≤ 0.12 µg/mL	≤ 0.12 µg/mL	0.5 µg/mL	≤ 0.12 µg/mL	≤ 0.12 µg/mL	0.25 µg/mL	4 µg/mL	> 16 µg/mL	> 16 µg/mL	MIC (Escherichia coli [37]): > 16 µg/mL; MIC (Klebsiella pneumoniae [38]): > 16 µg/mL; MIC (Klebsiella pneumoniae [11]): ≤ 0.12 µg/mL; MIC (Klebsiella pneumoniae [12]): 0.25 µg/mL; MIC (Klebsiella pneumoniae [13]): 0.25 µg/mL; MIC (Acinetobacter baumannii [14]): 8 µg/mL; MIC (Acinetobacter baumannii [15]): 16 µg/mL; MIC (Acinetobacter baumannii [16]): > 16 µg/mL; MIC (Acinetobacter baumannii [17]): > 16 µg/mL; MIC (Acinetobacter baumannii [18]): 4 µg/mL; MIC (Acinetobacter baumannii [19]): 2 µg/mL; MIC (Acinetobacter baumannii [20]): 16 µg/mL; MIC (Klebsiella pneumoniae [32]): ≤ 0.12 µg/mL; MIC (Klebsiella pneumoniae [33]): ≤ 0.12 µg/mL; MIC (Acinetobacter baumannii [34]): 16 µg/mL; MIC (Acinetobacter baumannii [35]): > 16 µg/mL; MIC (Acinetobacter baumannii [36]): 16 µg/mL

— ChEMBL document CHEMBL5247575 (J Med Chem, 2018)
